Reference: publication PMC6750927 (Science Advances, 2019)

Columns and labels:
Cdc37 R246A mutant = Cdc37 R246A mutant (UniProt Q16543); assay: ITC
Cdc37, wild type = Cdc37, wild type (UniProt Q16543); assay: ITC
Cdc37 Q208A mutant = Cdc37 Q208A mutant (UniProt Q16543); assay: ITC
Hsp90 ATPase activity = Hsp90 ATPase activity (Homo sapiens, UniProt P07900); assay: Hsp90 ATPase assay; type: biochemical
Procedure, shortened: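 Hsp90 ATPase measured with an ADP Hunter Plus kit at 37°C. Compound, Hsp90 (5 μM as added) and ATP (100 μM as added) combined in equal parts for 1 h. Background taken without protein or compound; protein alone set as 100% activity. n = 3 wells, from three independent experiments.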

Hsp90 ATP binding site = Hsp90 ATP binding site (Homo sapiens, UniProt P07900); assay: ATP binding site competitive FP assay
Procedure, shortened: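 Competition for the Hsp90 ATP site by fluorescence polarization with a fluorescein isothiocyanate–geldanamycin probe. Read at excitation 485 nm and emission 535 nm. Inhibition rate derived by a previously reported method. n = 3 wells, from three independent experiments.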

Hsp90-Cdc37 PPI = Hsp90-Cdc37 PPI (Homo sapiens, UniProt P07900); assay: Hsp90-Cdc37 HTRF assay; type: binding; details: dose-dependent
Procedure, shortened: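 His-tagged Hsp90 and GST-tagged Cdc37 premixed at 80 nM final in PBS with 200 mM KF, pH 7.4. Twofold dilutions of test compound (seven concentrations) added for 1 h at 37°C. HTRF read at excitation 320 nm, emission 665 and 620 nm; ratio = (665/620) × 10,000. n = 3 wells, from three independent experiments.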

Sequence of Cdc37, wild type (Q16543 whole entry): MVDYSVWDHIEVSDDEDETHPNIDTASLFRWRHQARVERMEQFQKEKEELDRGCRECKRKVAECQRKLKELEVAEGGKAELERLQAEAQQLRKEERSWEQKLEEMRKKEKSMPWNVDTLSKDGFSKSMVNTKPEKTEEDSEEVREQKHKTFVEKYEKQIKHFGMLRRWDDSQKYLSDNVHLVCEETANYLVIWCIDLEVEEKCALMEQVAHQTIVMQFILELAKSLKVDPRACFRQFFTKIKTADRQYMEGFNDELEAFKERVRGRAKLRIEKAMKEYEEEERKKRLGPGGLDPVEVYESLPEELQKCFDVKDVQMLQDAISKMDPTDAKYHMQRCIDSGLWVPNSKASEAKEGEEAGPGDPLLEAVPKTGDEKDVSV
Sequence of Cdc37 Q208A mutant (Q16543 whole entry Q208A): as the sequence (Q16543 whole entry) above, with Q208A counted along it
Sequence of Cdc37 R246A mutant (Q16543 whole entry R246A): as the sequence (Q16543 whole entry) above, with R246A counted along it

With “Heat shock protein 90 (Hsp90), wild type, His-tagged (from UniProt P07900 1-732) (natural protein)” the Kd (Cdc37 R246A mutant) was 6.02 µM, the Kd (Cdc37, wild type) was 2.17 µM and the Kd (Cdc37 Q208A mutant) was 3.51 µM.

With “Hsp90 Y61A mutant (from UniProt P07900 1-732) (natural protein)” the Kd (Cdc37, wild type) was 6.85 µM.

With CC(C)c1cc(C(=O)N2Cc3ccc(CN4CCN(C)CC4)cc3C2)c(O)cc1O [AT13387] the IC50 (Hsp90 ATPase activity) was 160 nM, the IC50 (Hsp90 ATP binding site) was 12 nM and the “inhibition of Hsp90-Cdc37 binding (IC50)” value (Hsp90-Cdc37 PPI) was “no activity”.

“Hsp90 R46A mutant (from UniProt P07900 1-732) (natural protein)” showed a Kd (Cdc37, wild type) of 8.85 µM.
